Results as given in PMC3667555 (Bioconjugate chemistry, 2013).

Test system: U87MG human glioma xenografts
Experiment: Biodistribution in athymic nude mice bearing U87MG glioma xenografts
Assay type: in vivo
Conditions: 1 h p.i.
Summary of the method: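 Female athymic nu/nu mice (4–5 weeks at purchase) received 5 × 10^6 U87MG cells in the shoulder flank and were used 4 weeks later (tumor 0.1–0.5 g, mice 20–25 g). Each got ~0.1 MBq HPLC-purified 99mTc radiotracer in saline by tail vein. Killed by pentobarbital overdose at 60 min p.i.; blood by heart puncture; organs washed, weighed, γ-counted; %ID/g; n = 4–6.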

[1] = tail-vein injection, without RGD2

“[^99mTc(HYNIC-3P-RGD2)(tricine)(TPPTS)] [Compound 5]” showed a Tumor/Blood of 15.36 ± 1.01, a Tumor/Liver of 2.55 ± 0.36 and a Tumor/Lung of 1.71 ± 0.05. The Tumor/Muscle was 6.58 ± 1.58, the Blood uptake (tail-vein injection) was 0.47 ± 0.06 %ID/g and the Brain uptake (tail-vein injection) was 0.17 ± 0.03 %ID/g. For the same substance, the Eyes uptake (tail-vein injection) was 1.40 ± 0.13 %ID/g, the Heart uptake (tail-vein injection) was 1.67 ± 0.15 %ID/g and the Kidneys uptake (tail-vein injection) was 12.28 ± 1.09 %ID/g. The Liver uptake (tail-vein injection) was 2.92 ± 0.77 %ID/g, the Lungs uptake (tail-vein injection) was 4.25 ± 0.63 %ID/g and the Muscle uptake (tail-vein injection) was 1.12 ± 0.15 %ID/g. The Spleen uptake (tail-vein injection) was 3.11 ± 0.18 %ID/g, the Intestine uptake [1] was 9.45 ± 1.31 %ID/g and the Tumor uptake [1] was 7.24 ± 0.95 %ID/g.
